Measurements pooled from the literature.
Each line is one published result; the experiments were not run side by side.
Target: Casein kinase I isoform alpha (CSNK1A1, Homo sapiens, UniProt P48729)

CN(C)c1nccc(-c2cnn3ncccc23)n1  remaining binding (binding; 1 µM): 60%
CNC(=O)Nc1ccc2c(c1)CC[C@@]21OC(=O)N(CC(=O)N(Cc2ccc(F)cc2)[C@@H](C)C(F)(F)F)C1=O  remaining binding (cell-free assay; competition with immobilised ligand; 1 µM): 93%
O=C(c1ccc(Nc2nccc(-c3cc4ccccc4s3)n2)cc1)N1CCC(N2CCCC2)CC1  remaining binding (binding; competition with immobilised ligand; 1 µM): 78%
CC1CCCN1c1nccc(-c2cnn3ncccc23)n1 (stereo not shown)  remaining binding (binding; 1 µM): 100%
Cn1nc(C(F)(F)F)cc1-c1cnc(N2CCc3cc(S(=O)(=O)Nc4c(F)cc(Cl)cc4F)cc(N4CCCC4=O)c32)nc1  remaining binding (cell-free assay; competition with immobilised ligand; 1 µM): 86%
Cc1cnn2ncc(-c3ccnc(N(C)C)n3)c2c1  remaining binding (binding; 1 µM): 43%
CNC(=O)[C@@H]1CC[C@@H](n2c(-c3ccc4cnccc4c3)nc3ccc(C(=O)NCc4cccc(C(N)=O)c4)cc32)C1  remaining binding (binding; competition with immobilised ligand; 1 µM): 99%
O=C(NCC1CCOCC1)c1n[nH]cc1NC(=O)c1c(F)cccc1F  remaining binding (binding; competition with immobilised ligand; 1 µM): 77%
FC(F)(F)Oc1cccc(-c2cnc3ccc(-c4ccncc4)nn23)c1  remaining binding (cell-free assay; competition with immobilised ligand; 5 µM): 52%
COc1ccnn2ncc(-c3ccnc(N(C)C)n3)c12  remaining binding (binding; 1 µM): 55%
CCN1CCN(Cc2ccc(C(=O)Nc3ccc(C)c(Oc4ccc5c(c4)CC(=O)N5)c3)cc2C(F)(F)F)CC1  remaining binding (binding; competition with immobilised ligand; 1 µM): 100%
O=C(c1ccc(Nc2ncc(Cl)c(-c3ccc(Cl)s3)n2)cc1)N1CCC(N2CCCC2)CC1  remaining binding (binding; competition with immobilised ligand; 1 µM): 97%
CS(=O)(=O)c1cc(C2(NC(=O)c3cncc4c3cnn4-c3ccc(F)cc3)CC2)ccn1  remaining binding (cell-free assay; competition with immobilised ligand; 1 µM): 96%
CN(C)c1ncc(F)c(-c2cnn3ncccc23)n1  remaining binding (binding; 1 µM): 98%
CS(=O)(=O)N1CCCC(NC(=O)[C@H](CCC2CCCCC2)NC(=O)c2ccc(CNc3ncnc4c3nnn4-c3ccccc3)cc2)C1 (stereo partly shown)  remaining binding (cell-free assay; competition with immobilised ligand; 0.1 µM): 99%
C[C@@H](c1ccc(-n2cnc3c(N)ncnc32)cc1)N1CCc2nn(C)c(Cc3ccccc3)c2C1=O  remaining binding (binding; competition with immobilised ligand; 0.1 µM): 87%
O=C(NC[C@@H]1[C@H]2CN(C(=O)OCc3cc(C(F)(F)F)cc(C(F)(F)F)c3)C[C@@H]12)c1ccc2[nH]nnc2c1  remaining binding (cell-free assay; competition with immobilised ligand; 1 µM): 100%
N[C@H]1CCN(c2nccc(-c3cnn4ncccc34)n2)C1  remaining binding (binding; 1 µM): 41%
CC1=C(C#N)C(c2ccc3c(c2)c(NC(=O)c2ccccc2C)nn3C)C(C#N)=C(C)N1  remaining binding (cell-free assay; competition with immobilised ligand; 1 µM): 70%
C[C@@H]1CCN(c2nccc(-c3cnn4ncccc34)n2)C1  remaining binding (binding; 1 µM): 61%
CS(=O)(=O)NCC[C@H](NC(=O)c1cncc2c1cnn2-c1ccc(F)cc1)c1ccnc(S(C)(=O)=O)c1  remaining binding (cell-free assay; competition with immobilised ligand; 1 µM): 100%
O=C(c1ccc(Nc2ncc(Cl)c(-c3cc4ccccc4s3)n2)cc1)N1CCC(N2CCCC2)CC1  remaining binding (binding; competition with immobilised ligand; 1 µM): 67%
